Most compounds without a hit are left out; they make up all but 12% or so of the library.
Dynein cargo inh – inhibitors of GR-EGFP nuclear translocation, primary screen, dynein cargo transport inhibitor project, imaging, high-content, 3617.4 mouse cells; test concentration mostly 20 µM; stimulated with dexamethasone, 1 µM; active compounds read low; z-score, hits read low; actives 0.47% (n = 220,000);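 active = plate z-score of nuclear minus cytoplasmic receptor signal below a set negative limit, without overly bright fluorescence or cell loss, cut at about -3.5 in these data, passing the limit was not always enough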;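 also: z-score of nuclear minus cytoplasmic ring GR-EGFP intensity difference per well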
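Also added – dexamethasone, 1.0 µM final · Buffer or medium – tet-free, stripped-serum medium · Schedule – induction 48 h, compound 1 h, agonist 30 min · Detection – formaldehyde fixation, Hoechst nuclear stain, 10x automated fluorescence imaging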
b-catenin transl – modulators of beta-catenin nuclear translocation, primary screen, imaging, HeLa cells, immunofluorescence, high-content | nuclear translocation activity, % at 5 µM | actives 0.3% (n = 190,000);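 active = nuclear translocation activity above 50% at 5 µM, with a well cell count of 50 or more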;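 also: per-cell ratio of nuclear to cytoplasmic median beta-catenin stain intensity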
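Read-out: Nuclear/cytoplasmic beta-catenin signal ratio, % activation | Assay system: Human HeLa cell line | Times: 24 h compound exposure at 37°C, 5% CO2 | Signal: Fluorescence imaging of beta-catenin antibody stain plus DAPI | Dosing: 5 µM primary, 0.02–20 µM confirmation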
Autophagy mod – autophagy modulators in MEF cells, primary screen, imaging, high-content, MEF GFP-LC3; MEF GFP-LC3 puncta imaging; test concentration mostly 10 µM; calls only at 10 µM (by protocol); actives 0.98% (n = 190,000);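 active = percentage of spot-positive cells more than 3 SD above its plate mean, without a fluorescence outlier flag or 80% toxicity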
CHOP inh – inhibitors of CHOP promoter induction, primary screen, cell-based, unfolded protein response, luciferase reporter. CHO-K1 CHOP-promoter luciferase, tunicamycin-induced, 15-18 h. inhibition, % at 10 µM. actives 3.8% (n = 220,000). AID 2732, 2010;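 active = compounds that reduced the stress-induced luciferase reporter signal by more than about 70% of percent inhibition, limit read from the data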
L major viab – Leishmania major promastigote growth inhibition, primary screen. Leishmania major promastigotes, resazurin fluorescence viability. inhibition, % at 10 µM. actives 9% (n = 200,000); in the data active = inhibition above about 50%;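 also: promastigotes grown with compound for 44 hours at 28 °C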
MT stabilize HCS – microtubule stabilizers in HeLa cells, primary screen, imaging, high-content imaging; % tubulin-high responders, % at 10 µM; HeLa tubulin immunostaining HCS, 24 h; share of cells brighter than vehicle mean+2SD; actives 0.83% (n = 200,000);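 active = plate Z-score above 3 for both tubulin-high and condensed-nucleus cell shares, with cell loss under 80%, at 10 µM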;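 also: anti alpha tubulin signal scored within the nucleus-defined area of each cell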
Hits are given with their value; . = inactive; / = no result given; + = active, no number.

SMILES | Dynein cargo inh | b-catenin transl | Autophagy mod | CHOP inh | L major viab | MT stabilize HCS
COc1ccccc1CNc1ncnc2c1nnn2Cc1ccccc1 | . | / | . | . | . | .
COc1ccc(Cl)cc1NC(=O)CN(C)C1CCCCC1 | . | . | . | 76.5 | . | .
COc1ccc2nc(N=Nc3c(O)ccc4ccccc34)sc2c1 | . | . | . | . | 99 | .
CC(C)(CO)Nc1nc(Nc2ccccc2)nc(Nc2ccccc2)n1 | . | . | . | . | 74 | .
O=C(c1ccc2c(c1)OCCO2)N1CCN(c2ccc([N+](=O)[O-])cc2)CC1 | . | . | . | . | . | .
OCCCc1nc2ccccc2[nH]1 | . | . | . | . | . | .
Cc1ccc(OCC(=O)Nc2ccc3c(c2)OC(F)(F)O3)c([N+](=O)[O-])n1 | . | . | . | . | . | .
Cc1cccc(NC(=O)C2CCCN(S(=O)(=O)c3cccc4cccnc34)C2)c1 (centres undefined) | . | / | . | . | . | .
Cc1nc2cc(NC(=O)c3ccc(N4C(=O)CCC4=O)cc3)ccc2s1 | . | . | . | . | . | .
O=C(CNC(=O)C(c1ccccc1)c1ccccc1)N/N=C/c1cccnc1 | . | . | / | . | / | /
Clc1ccc(C(c2nnnn2C2CCCCC2)N(Cc2cccnc2)Cc2ccco2)cc1 (centres undefined) | . | . | . | . | 100 | .
COc1ccc(C(=O)C2CCCN(Cc3c(C)[nH]c4ccccc34)C2)c(OC)c1 (centres undefined) | . | . | . | . | 97.0 | .
CCCCOc1ccc(-c2ncc(N)cn2)cc1 | . | . | / | . | / | /
CCN1C(=O)/C(=C\c2ccc(F)cc2)N=C1SCC(=O)NCc1ccco1 | . | . | . | . | . | .
Cc1nc(SCC(=O)Nc2c(C)n(C)n(-c3ccccc3)c2=O)n[nH]1 | . | . | . | . | . | .
CCN(CC)S(=O)(=O)c1ccc(N2CCCC2)c(NS(=O)(=O)c2ccc(F)cc2)c1 | . | . | . | . | 60 | .
CCCCCC(=O)N1CC2(C)CN(C(=O)CCCCC)CC(C)(C1)C2=O | . | . | . | . | . | .
Cc1ccc(Cn2c(O)c(N=NC(=S)Nc3ccccc3F)c3ccccc32)cc1 | . | . | . | . | 97 | .
CCOC(=O)N1CCN(CC(=O)Nc2ccc(Oc3ccccc3)cc2)CC1 | . | . | . | 82 | 97 | .
COc1ccc(OCC#CCN2CC(C)OC(C)C2)cc1 (centres undefined) | . | . | . | . | 57 | .
CN1CCN(C(=S)Nc2cc([N+](=O)[O-])ccc2Cl)CC1 | . | . | . | . | 66 | .
Cc1ccc(CN2CCCC(CO)(Cc3ccccc3C)C2)s1 (centres undefined) | . | . | . | . | 66 | .
Cc1cccc(C)c1OCC(=O)OC/C(O)=C(\C#N)c1nc2ccccc2[nH]1 | . | . | . | . | . | .
COc1cc2cc(/C=C/C(=O)c3ccco3)c(Cl)nc2cc1OC | . | . | . | . | 76 | .
O=C(Nc1ccc(O)c2c(=O)cc(-c3ccccc3Cl)oc12)c1cccc(Cl)c1 | . | / | . | . | . | .
SMILES | Dynein cargo inh | b-catenin transl | Autophagy mod | CHOP inh | L major viab | MT stabilize HCS
COc1ccc(C(F)(F)F)cc1N/C=C\c1nnnn1-c1ccccc1 | . | / | . | . | . | .
COc1cc(C(F)(F)F)c(C(=O)NCc2cccc(Cl)c2)cn1 | . | . | / | . | / | /
Cc1ccc(/C=N/Nc2ccc3ccccc3n2)o1 | . | . | . | . | 63.5 | .
CC(=O)c1ccc(NC(=S)N2c3ccccc3CC2C)cc1 (centres undefined) | . | . | . | . | . | .
CCOC(=O)COc1c(/C=N\OC)cc(Cl)cc1OC | . | . | . | . | . | .
CCn1c(N2CCN(C(=S)Nc3ccc(OC)cc3)CC2)nc2ccccc21 | . | . | . | . | . | .
CC(=O)N1N=C(c2ccccc2)OC1c1ccc([N+](=O)[O-])s1 (centres undefined) | . | / | . | . | 100.3 | .
Cc1ccc(N2CCN(CC(O)COc3cccc4ccccc34)CC2)cc1 (centres undefined) | . | . | / | 86 | / | /
O=C(CCl)NN=C(c1ccccc1)c1ccccc1 | . | . | . | . | 100 | .
